Most compounds without a hit are left out; they make up all but 4.2% or so of the library.
GalR3 antagonist = human GalR3 antagonism | O60755 | HEK293 GalR3-CNG cAMP membrane potential fluorescence; galR3 body fused to GalR1 C-terminus | inhibition, % at 3 µM | 360,000 compounds, 0.44% hits;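 active = inhibition above the screen-wide average plus 3 SD, cut at about 13% in these data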;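 note: forskolin and galanin both at EC90 stimulate the cells; cAMP rise reported by CNG channel membrane potential dye signal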
Target sequence (O60755 1-299 limits assumed): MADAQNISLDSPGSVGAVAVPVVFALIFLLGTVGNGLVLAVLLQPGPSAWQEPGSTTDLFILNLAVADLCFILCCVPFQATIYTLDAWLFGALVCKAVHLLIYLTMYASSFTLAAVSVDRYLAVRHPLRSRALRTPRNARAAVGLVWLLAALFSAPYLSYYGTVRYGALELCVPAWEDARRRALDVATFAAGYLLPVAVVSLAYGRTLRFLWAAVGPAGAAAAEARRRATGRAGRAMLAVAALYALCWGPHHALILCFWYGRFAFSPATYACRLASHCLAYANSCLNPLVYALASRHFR
OX1R antag-1 = blocks the human orexin 1 receptor; O43613; 330,000 compounds, 1.8% hits; inhibition, % at 6.6 µM; OX1R-expressing cells, FRET antagonist read-out; in the data active = inhibition mostly above about 38%, no sharp cut-off; inactive = mostly below about 40%
Target sequence (O43613 whole entry, looked up): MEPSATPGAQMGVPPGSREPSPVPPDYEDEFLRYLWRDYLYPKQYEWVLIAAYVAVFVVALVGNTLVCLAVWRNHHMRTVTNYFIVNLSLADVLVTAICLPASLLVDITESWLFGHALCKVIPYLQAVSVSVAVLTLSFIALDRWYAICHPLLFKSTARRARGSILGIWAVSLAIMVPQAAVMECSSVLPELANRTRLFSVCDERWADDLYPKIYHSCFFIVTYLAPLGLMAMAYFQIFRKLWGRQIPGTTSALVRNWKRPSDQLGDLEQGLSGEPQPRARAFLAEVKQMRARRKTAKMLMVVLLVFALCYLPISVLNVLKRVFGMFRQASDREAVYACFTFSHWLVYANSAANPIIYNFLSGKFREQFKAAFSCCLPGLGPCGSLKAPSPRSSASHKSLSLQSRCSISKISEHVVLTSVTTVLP
TAAR1 antag = human TAAR1 antagonism. Q96RJ0. CHO RD-HGA16 TAAR1, Fluo-8 calcium fluorescence, antagonist. inhibition, % at 3 µM. 360,000 compounds, 1.5% hits;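 active = inhibition above a per-plate cutoff, the mean inhibition of test compounds on that plate plus 3 SD, cut at about 49% in these data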
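Material: RD-HGA16 CHO cells with stable hTAAR1 and Gα16; Dosing: single nominal final test compound concentration of 3 µM; Schedule: seeding 17-24 h prior, 75-min 37 °C, 30-min RT dye loading; Detection: kinetic Fluo-8 calcium fluorescence measurement; Measure: % inhibition from peak post-agonist over basal fluorescence ratio; Benchmarks: vehicle and agonist controls.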
CHO parental Ca = counter-screen for OX1R antagonists: effect in parental CHO cells; parental CHO-K1, ATP-induced calcium, Fluo-8 fluorescence; inhibition, % at 5.6 µM; 330,000 compounds, 0.63% hits; AID 463079;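 active = inhibition above that plate's mean sample inhibition plus 3 SD, cut at about 26% in these data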
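Assay system – parental CHO cells · Reagent – ATP stimulus · Detection – intracellular calcium via Fluo-8 no-wash fluorescent dye · Evaluation – percent inhibition of ATP-evoked calcium rise, normalized to controls · Controls – ATP wells versus no-ATP DMSO wells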
OX1R antag-2 = blocks the human orexin 1 receptor | O43613 | CHO/OX1R cells, Fluo-8 calcium fluorescence, orexin A | inhibition, % at 5 µM | 330,000 compounds, 0.43% hits;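 active = inhibition above its plate's threshold, mean inhibition of all tested compounds on the plate plus 3 SD, cut at about 37% in these data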
TAAR1 agonist = human TAAR1 agonism. Q96RJ0. CHO RD-HGA16 TAAR1, Fluo-8 calcium fluorescence; vehicle wells 0%, saturating PEA agonist 100%. activation, % at 3 µM. 360,000 compounds, 0.99% hits;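 active = activation above the mean activation of all test compounds in the run plus 3 SD, cut at about 38% in these data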
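Test system: RD-HGA16 (CHO) cells co-expressing Gα16 and hTAAR1; dosing: one-point dosing at 3 µM (nominal); timing: 17-24 h seeding, 75 min 37 °C dye, 30 min RT; signal: kinetic Fluo-8 calcium fluorescence; read-out basis: % activation relative to PEA EC100 response; controls: DMSO and PEA EC100; replicates: n 1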
TAAR1 nonsel count = counter-screen for TAAR1 antagonists: nonselective antagonists | AID 651780 | inhibition, % at 3 µM | shares compounds with TAAR1 antag | 2,400 compounds, 77% hits | counterscreen cell line, calcium fluorescence, antagonist mode; in the data active = inhibition above about 22%;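 note: CHO-Ga16 host cells stimulated with ATP at an EC80 level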
TAAR1 antag conf = confirmation of human TAAR1 antagonists; shares compounds with TAAR1 antag; TAAR1-expressing cells, fluorescence antagonist read-out; inhibition, % at 3 µM; 2,400 compounds, 40% hits; in the data active = inhibition above about 49%;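 note: CHO-Ga16 host cells challenged with agonist PEA near its EC80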
Ga16 ag counter = nonselective Ga16 agonist in TAAR1 antagonist counter-screen; activation, % at 3 µM; shares compounds with TAAR1 antag; 2,400 compounds, 18% hits; Ga16-expressing cells, calcium fluorescence, agonist counterscreen; in the data active = activation above about 12%
TAAR1 ag counter = activates human TAAR1 in antagonist counter-screen | shares compounds with TAAR1 antag | hTAAR1 cell line, fluorescence activation, agonist mode | activation, % at 3 µM | 2,400 compounds, 2% hits; in the data active = activation above about 37%;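 note: CHO cells stably expressing TAAR1 with calcium dye readout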
Numbers stand for hits.

COc1ccc(OC)c(N(CC(=O)NCCSCc2ccc(C)cc2)S(C)(=O)=O)c1 was read as GalR3 antagonist inactive, OX1R antag-1 inactive, TAAR1 antag inactive, CHO parental Ca inactive, OX1R antag-2 inactive and TAAR1 agonist inactive.
`Cc1ccc(NC(=O)c2ccc(OC(=O)CCN3C(=O)c4ccccc4C3=O)cc2)cc1` gave GalR3 antagonist inactive, OX1R antag-1 inactive, TAAR1 antag inactive, CHO parental Ca inactive, OX1R antag-2 inactive and TAAR1 agonist inactive.
For Cc1csc(NC(=O)c2cccc(S(=O)(=O)N3CCCCC3)c2)n1 the results were GalR3 antagonist inactive, OX1R antag-1 inactive, TAAR1 antag inactive, CHO parental Ca inactive, OX1R antag-2 inactive and TAAR1 agonist inactive.
Screening CCN1C(=O)[C@H]2[C@@H](c3ccc(-c4ccc(C(C)=O)cc4)cc3)N3CCC[C@@]3(C(=O)OC)[C@H]2C1=O returned GalR3 antagonist inactive, OX1R antag-1 inactive, TAAR1 antag inactive, CHO parental Ca inactive, OX1R antag-2 inactive and TAAR1 agonist inactive.
Screening O=C1C2C(c3ccccc3)(C(=O)N1c1ccc(Cl)cc1)C2(c1ccccc1)c1ccccc1 (stereo not drawn) returned GalR3 antagonist inactive, OX1R antag-1 inactive, TAAR1 antag 62, CHO parental Ca inactive, OX1R antag-2 inactive, TAAR1 agonist inactive, TAAR1 nonsel count inactive, TAAR1 antag conf inactive, Ga16 ag counter inactive and TAAR1 ag counter inactive.
O=C(NCCc1ccc(Cl)cc1)C1CCN(S(=O)(=O)c2cccs2)CC1 was read as GalR3 antagonist inactive, OX1R antag-1 inactive, TAAR1 antag 61, CHO parental Ca inactive, OX1R antag-2 inactive, TAAR1 agonist inactive, TAAR1 nonsel count inactive, TAAR1 antag conf 50, Ga16 ag counter 16 and TAAR1 ag counter inactive.
`CCOc1ccc2[nH]c(=O)c(CN(Cc3cccs3)Cc3nnnn3C(C)(C)CC)cc2c1` gave GalR3 antagonist inactive, OX1R antag-1 inactive, TAAR1 antag 55, CHO parental Ca inactive, OX1R antag-2 inactive, TAAR1 agonist inactive, TAAR1 nonsel count inactive, TAAR1 antag conf inactive, Ga16 ag counter inactive and TAAR1 ag counter inactive.
COc1ccc(N2CC(C)Cn3c2nc2c3c(=O)n(Cc3ccccc3)c(=O)n2C)c(OC)c1 (stereo not drawn) was read as GalR3 antagonist inactive, OX1R antag-1 inactive, TAAR1 antag inactive, CHO parental Ca inactive, OX1R antag-2 inactive and TAAR1 agonist inactive.
C=CC[C@H](CC(=O)N(CCO)Cc1ccccc1)C(=O)N[C@H](COC(=O)[C@@H](CC=C)CC(=O)OC(C)(C)C)Cc1c[nH]c2ccccc12 was read as GalR3 antagonist inactive, OX1R antag-1 inactive, TAAR1 antag 67, CHO parental Ca inactive, OX1R antag-2 inactive, TAAR1 agonist inactive, TAAR1 nonsel count inactive, TAAR1 antag conf inactive, Ga16 ag counter inactive and TAAR1 ag counter inactive.
Screening O=C(NCC1COc2ccccc2O1)C1CCN(S(=O)(=O)c2ccc(Cl)cc2)CC1 (stereo not drawn) returned GalR3 antagonist inactive, OX1R antag-1 inactive, TAAR1 antag 51, CHO parental Ca inactive, OX1R antag-2 inactive, TAAR1 agonist inactive, TAAR1 nonsel count 24, TAAR1 antag conf inactive, Ga16 ag counter 12 and TAAR1 ag counter inactive.
For COCCN1Cc2cc(C(=O)OC)c3c(c2C1=O)c1cc(OC)ccc1n3S(C)(=O)=O the results were GalR3 antagonist inactive, TAAR1 antag inactive and TAAR1 agonist inactive.
COc1ccc(/C=C(\C#N)C(=O)OCC(=O)NCc2ccccc2)cc1 was read as GalR3 antagonist inactive, OX1R antag-1 inactive, TAAR1 antag inactive, CHO parental Ca inactive, OX1R antag-2 inactive and TAAR1 agonist inactive.
`N#CC(C#N)=Cc1cn(-c2ncc(C(F)(F)F)cc2Cl)c2ccccc12` gave GalR3 antagonist inactive, OX1R antag-1 inactive, TAAR1 antag inactive, CHO parental Ca inactive, OX1R antag-2 inactive and TAAR1 agonist inactive.
For Cc1cc2c(cc1C)C(=O)C(Br)=C(N)C2=O the results were GalR3 antagonist inactive, TAAR1 antag inactive and TAAR1 agonist inactive.
Cc1ccc2c(c1)-c1c(cnn1CC(=O)N1CCCN(Cc3ccccc3F)C1)CO2 was read as OX1R antag-1 43.2, TAAR1 antag 75.3, CHO parental Ca inactive, OX1R antag-2 inactive, TAAR1 agonist inactive, TAAR1 nonsel count 27.7, TAAR1 antag conf 51.8, Ga16 ag counter inactive and TAAR1 ag counter inactive.
O=c1[nH]c(-c2ccccc2)cn1C1CCN(Cc2ccc(-c3nc4ccc(Br)cc4nc3-c3ccccc3)cc2)CC1 was read as GalR3 antagonist inactive, TAAR1 antag inactive and TAAR1 agonist inactive.
Screening Cc1cc(C)nc(NC(=NCCc2c[nH]c3ccccc23)NC(=O)Nc2ccccc2)n1 returned GalR3 antagonist inactive, OX1R antag-1 inactive, TAAR1 antag 64, CHO parental Ca inactive, OX1R antag-2 inactive, TAAR1 agonist inactive, TAAR1 nonsel count 30, TAAR1 antag conf 54, Ga16 ag counter inactive and TAAR1 ag counter inactive.
COc1ccccc1N(CC(=O)NCCSCc1ccc(C)cc1)S(=O)(=O)c1ccccc1 was read as GalR3 antagonist inactive, OX1R antag-1 59.5, TAAR1 antag 84.0, CHO parental Ca inactive, OX1R antag-2 inactive, TAAR1 agonist inactive, TAAR1 nonsel count 26.8, TAAR1 antag conf 51.3, Ga16 ag counter inactive and TAAR1 ag counter inactive.
Screening Cc1ccc(NC2CCCN(C(=O)c3nonc3C)C2)cc1C (stereo not drawn) returned GalR3 antagonist inactive, TAAR1 antag inactive and TAAR1 agonist inactive.
`O=C(Cn1cnc2ccccc2c1=O)N1CCN(c2ccccc2)CC1` gave GalR3 antagonist inactive, OX1R antag-1 inactive, TAAR1 antag inactive, CHO parental Ca inactive, OX1R antag-2 inactive and TAAR1 agonist inactive.
For O=C(CN1C(=O)CSc2ccc(S(=O)(=O)N3CCOCC3)cc21)N1CCCCC1 the results were GalR3 antagonist inactive, OX1R antag-1 inactive, TAAR1 antag inactive, CHO parental Ca inactive, OX1R antag-2 inactive and TAAR1 agonist inactive.
